Experimental data of several laboratories.
Lines come from different studies, so protocols differ.
Target: Beta-2 adrenergic receptor (ADRB2, Homo sapiens, UniProt P07550)
Concentration: 10 µM

With `CCCNc1nc2ccccc2n1Cc1ccc(Cl)cc1` the inhibition was -10.2% (ligand displacement).
With `CC(=O)N1CCC(c2ccc(C(=O)NC3=NCCN3)cc2C(F)(F)F)CC1` the inhibition was -14.2% (ligand displacement).
With `CCN(CC)c1ccc(C2Nc3ccc(C(=O)c4ccccc4)cc3NC3=C2C(=O)CC(C)(C)C3)cc1` (stereo not shown) the inhibition was 1% (ligand displacement, radioligand).
`CN1CCN(c2ccnc(NCCc3ccccc3)n2)CC1` gave an inhibition of -3.49% (ligand displacement).
With `O=C1N=C(N2CCCCN2)S/C1=C\c1ccc(F)cc1O` the inhibition was under 10% (ligand displacement, radioligand).
`N#Cc1cc(Cn2c(N3CCCC3)nc3ccccc32)ccc1F` gave an inhibition of 0% (ligand displacement).
`Oc1cccc(Nc2nc(-c3ccc(F)cc3F)cs2)c1` gave an inhibition of 4% (cell-free assay).
For `Ic1cccc2cnccc12`, the inhibition was 0% (ligand displacement, radioligand).
`O=C(Nc1ccc(S(=O)(=O)N2CCC(Cl)CC2)cc1)c1ccc([N+](=O)[O-])o1` has an inhibition of 17% (ligand displacement, radioligand).
`O=C(c1ccc(F)cc1)N(Cc1ccccc1)C1CCCCC1` has an inhibition of 7% (cell-free assay).
